Among the data in ChEMBL document CHEMBL3425457, “Identification of Novel ROS Inducers: Quinone Derivatives Tethered to Long Hydrocarbon Chains” (J Med Chem, 2015) are Activity values, retold here.

What all share (format): functional, cell-based
For test [1], the system named is HCT-116. The test can be described thus: Induction of phosphorylation of JNK1/2 in human HCT116 cells after 3 hrs by Western blot analysis. An outline of the steps:
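A549 or HCT116 cells seeded at 6 × 10⁵ per 60 mm dish and left overnight, then exposed to compound for 3 h at 37 °C, 5% CO₂. Cells washed in cold PBS and lysed in RIPA; 25–50 μg protein (BCA) run on SDS-PAGE and transferred to PVDF. Blocked in 5% milk/TBS-T, primary antibody overnight at 4 °C, HRP secondary 1:2000 for 1 h at room temperature, ECL detection.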
In general terms: In western blotting, separated proteins are transferred to a membrane and probed.

Test [2] relates to A549. Description: Induction of apoptosis in human A549 cells at 10 uM after 48 hrs by FACS analysis. (Flow cytometry measures light scatter and fluorescence of single cells or particles in a stream.)
Test [3] relates to A549. Description: Induction of apoptosis in human A549 cells assessed as decrease in Bcl2 level after 48 hrs by Western blot analysis. An outline of the steps: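 Western blotting. Cells were seeded at 6 × 10⁵ per 60 mm dish overnight, then treated with a dose series at 37 °C in 5% CO2 for 48 h. RIPA lysates were BCA-quantified and 25–50 μg was resolved by SDS-PAGE onto PVDF. Membranes were blocked in TBS/T with 5% milk, probed with primary antibody overnight at 4 °C and HRP secondary at 1:2000 for 1 h, and detected by ECL.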

The test system of test [4] is HCT-116. The test can be described thus: Induction of apoptosis in human HCT116 cells at 10 uM after 48 hrs by FACS analysis.
Test [5] can be described thus: Induction of ROS production in HFF1 cells at 10 uM after 3 hrs by DCF-DA staining-based fluorescence assay relative to DMSO treated control. The conditions noted are these: Homo sapiens, HFF-1. The procedure, abridged: (§1)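 HFF-1 fibroblasts were grown on cover glass at 1 × 10⁶ per well for 18–24 h and exposed to compound for 3 h. They were then stained with 10 μM DCF-DA for 30 min. Cells were fixed in 4% formaldehyde for 20 min, PBS-washed and imaged by fluorescence microscopy.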

Test [6] deals with A549. The test can be described thus: Increase in oxidized […] level in human A549 cells at 10 uM after 4 hrs by luminescence assay. The procedure, abridged: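 Cellular GSH and GSSG levels were measured in A549 cells after 4 h of compound treatment.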
Test [7] relates to A549. The test can be described thus: Induction of ROS production in human A549 cells after 3 hrs by DCF-DA staining-based fluorescence assay. The procedure, abridged: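 For probe imaging, A549 cells were seeded on cover glass at 1 × 10⁶ per well and grown 18–24 h. They were treated for 3 h, then stained 30 min with 10 μM DCF-DA, DHE or APF. Cells were fixed in 4% formaldehyde for 20 min, washed twice with PBS and viewed by fluorescence microscopy.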

A short description of test [8]: Induction of ROS production in HFF1 cells at 2 uM after 3 hrs by DCF-DA staining-based fluorescence assay relative to DMSO treated control. Particulars: Homo sapiens, HFF-1. An outline of the steps: as §1

Structures are written as SMILES. Active and inactive are the calls of the source. The calls are words filed in the database; no cut-off is given here.

With `CCCCCC/C=C\CCCCc1cc(O)cc(OC)c1O`, the Activity entry in test [1] and in test [3] was “Dose-dependent effect” each time. Also, the outcome in test [2] and in test [4] was Active.

Turning to `CCCCCC/C=C\CCCCCCCCCc1cc(O)cc(OC)c1O`, the result in test [5] and in test [8] was inactive. The Activity result in test [1] and in test [3] was “Dose-dependent effect” each time. Further, the result in test [6] and in test [7] was Active.
